Reference: ChEMBL document CHEMBL1126276, “Synthesis and antimalarial properties of 1-imino derivatives of 7-chloro-3-substituted-3,4-dihydro-1,9(2H,10H)-acridinediones and related structures” (J Med Chem, 1992)
Several values for one entry are separate records, joined by “and”; a condition that tells them apart may be missing. Equal values may be shown once.

Key:
Plasmodium berghei [1] = assay: Antimalarial activity in Plasmodium berghei infected mice (Mus musculus) after subcutaneous 160 mg/kg dose; assay type: functional
Summary of the method: (§1)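 Normal drug-sensitive P. berghei strain in mice. Compound dissolved or suspended in sesame or peanut oil, given parenterally as a single subcutaneous dose 72 h postinfection.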

Plasmodium berghei [2] = assay: (§2) Antimalarial activity in Plasmodium berghei infected mice (Mus musculus) after 20 mg/kg subcutaneous dose; assay type: functional; summary of the method: as §1
Plasmodium berghei [3] = assay: Antimalarial activity in Plasmodium berghei infected mice (Mus musculus) after subcutaneous 320 mg/kg dose; assay type: functional; summary of the method: as §1
Plasmodium berghei [4] = assay: (§3) Antimalarial activity in Plasmodium berghei infected mice (Mus musculus) after 40 mg/kg subcutaneous dose; assay type: functional; summary of the method: as §1
Plasmodium berghei [5] = assay: Antimalarial activity in Plasmodium berghei infected mice (Mus musculus) after subcutaneous 640 mg/kg dose; assay type: functional; summary of the method: as §1
Plasmodium berghei [6] = assay: (§4) Antimalarial activity in Plasmodium berghei infected mice (Mus musculus) after 80 mg/kg subcutaneous dose; assay type: functional; summary of the method: as §1
Plasmodium berghei [7] = assay: as §2; assay type: functional; remark: listed apart in the source
Summary of the method: (§5)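 […] in mice infected with a normal drug-sensitive P. berghei strain. Compound dissolved or suspended in sesame or peanut oil, given as a single subcutaneous dose 72 h postinfection.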

Plasmodium berghei [8] = assay: as §4; assay type: functional; summary of the method: as §5; remark: listed apart in the source
Plasmodium berghei [9] = assay: as §3; assay type: functional; summary of the method: as §5; remark: listed apart in the source
Plasmodium berghei [10] = assay: Antimalarial activity in Plasmodium berghei infected mice (Mus musculus) after 160 mg/kg subcutaneous dose; assay type: functional; summary of the method: as §5
Plasmodium berghei [11] = assay: Antimalarial activity in Plasmodium berghei infected mice (Mus musculus) after 320 mg/kg subcutaneous dose; assay type: functional; summary of the method: as §5
Plasmodium berghei [12] = assay: Antimalarial activity was measured against mice (Mus musculus) infected with Plasmodium berghei by subcutaneous administration of 640 mg/kg dose; assay type: organism-based; parameters: dose 640 mg/kg, route subcutaneous; details: in vivo, sc; summary of the method: as §5
Plasmodium berghei [13] = assay: Antimalarial activity Plasmodium berghei infected mice (Mus musculus) after 640 mg/kg subcutaneous dose; assay type: functional; summary of the method: as §5

Structure (SMILES)	No. of cured mice (Plasmodium berghei [1])	No. of cured mice (Plasmodium berghei [2])	No. of cured mice (Plasmodium berghei [3])	No. of cured mice (Plasmodium berghei [4])	No. of cured mice (Plasmodium berghei [5])	No. of cured mice (Plasmodium berghei [6])	Delta mean survival time (Plasmodium berghei [7])	Delta mean survival time (Plasmodium berghei [8])	Delta mean survival time (Plasmodium berghei [9])	Delta mean survival time (Plasmodium berghei [10])	Delta mean survival time (Plasmodium berghei [11])	No. of toxic deaths (Plasmodium berghei [12])	Delta mean survival time (Plasmodium berghei [13])	Delta mean survival time (Plasmodium berghei [9]; 40 mg/kg)	No. of cured mice (Plasmodium berghei [4]; 40 mg/kg)	Delta mean survival time (Plasmodium berghei [7]; 20 mg/kg)	Delta mean survival time (Plasmodium berghei [8]; 80 mg/kg)
O=c1c2c(n(O)c3ccc(Cl)cc13)CC(c1ccc(C(F)(F)F)cc1)C/C2=N\CCCN(CCO)CCO (configuration not stated)	5	2	5	4	5	1	12	9.5	14.8	–	–	–	–	–	–	–	–
O=C1CC(c2ccc(Cl)cc2Cl)Cc2c1c(=O)c1cc(Cl)ccc1n2O (configuration not stated)	5	2	5	5	5	5	1.9	–	–	–	–	–	–	–	–	–	–
O=c1c2c(n(O)c3ccc(Cl)cc13)CC(c1ccc(Cl)c(Cl)c1)C/C2=N\CCCNCCO (configuration not stated)	3	–	4	–	5	1	2	7.9	6.6	9.6	11.6	–	–	–	–	–	–
N=C1CC(c2ccc(C(F)(F)F)cc2)Cc2nc3ccc(Cl)cc3c(O)c21 (configuration not stated)	5	1	5	5	5	5	11.2	–	–	–	–	–	–	–	–	–	–
CC1C(=O)c2c(n(O)c3ccc(Cl)cc3c2=O)CC1c1ccc(Cl)c(Cl)c1 (configuration not stated)	5	3	5	4	5	5	7.6	–	9.6	–	–	–	–	–	–	–	–
CSc1ccc(C2C/C(=N\CCCN(C)C)c3c(nc4ccc(Cl)cc4c3O)C2)cc1 (configuration not stated)	1	–	3	–	4	1	2.8	4	3.4	9.8	12.8	1	–	–	–	–	–
O=c1c2c(n(O)c3ccc(Cl)cc13)CC(c1cccc(C(F)(F)F)c1)C/C2=N\CCN1CCCC1 (configuration not stated)	4	–	5	–	4	–	–	8	6.6	9.6	–	1	–	–	–	–	–
O=C1CC(c2ccc(C(F)(F)F)cc2)Cc2nc3ccc(Br)cc3c(O)c21 (configuration not stated)	1	–	3	–	4	–	3.6	3	5	4.4	10.6	–	12.8	–	–	–	–
O=c1c2c(n(O)c3ccc(Cl)cc13)CC(c1ccc(C(F)(F)F)cc1)C/C2=N\CCCN1CCCCC1 (configuration not stated)	5	–	5	3	1	3	8.5	12	10	–	–	4	–	–	–	–	–
COc1cc(C2C/C(=N\CCCN3CCCCC3)c3c(n(O)c4ccc(Cl)cc4c3=O)C2)cc(OC)c1OC (configuration not stated)	–	–	–	–	–	–	–	–	0.3	1.4	–	1	4.5	–	–	–	–
CCCCCCC/N=C1\CC(c2ccc(C(F)(F)F)cc2)Cc2c1c(=O)c1cc(Cl)ccc1n2O (configuration not stated)	5	–	3	–	4	5	–	–	4.3	–	14.7	1	–	–	–	–	–
OCCNCC/N=C1\CC(c2ccc(Cl)cc2Cl)Cc2nc3ccc(Cl)cc3c(O)c21 (configuration not stated)	5	5	5	5	5	5	–	–	–	–	–	–	–	–	–	–	–
CC1C(=O)c2c(n(O)c3ccc(Cl)cc3c2=O)CC1c1ccc(Cl)cc1Cl (configuration not stated)	5	2	5	5	5	5	10.7	–	–	–	–	–	–	–	–	–	–
CCN(CC)CCCC/N=C1\CC(c2ccc(C(F)(F)F)cc2)Cc2nc3ccc(Cl)cc3c(O)c21 (configuration not stated)	5	2	5	4	5	5	18.6	–	13.6	–	–	–	–	–	–	–	–
CN(C)CCC/N=C1/c2c([nH]c3ccc(Cl)cc3c2=O)CC(c2ccc(Cl)c(Cl)c2)C1Cc1ccccc1 (configuration not stated)	–	–	–	–	–	–	-0.1	0.7	0.5	6.1	7.7	5	–	–	–	–	–
CC1C(=O)c2c(nc3ccc(Cl)cc3c2O)CC1c1ccc(Cl)cc1Cl (configuration not stated)	2	–	2	–	5	2	8.2	1.18	–	15	17	–	–	10 and 9.3	–	–	–
CC1/C(=N\CCCN(C)C)c2c(nc3ccc(Cl)cc3c2O)CC1c1ccc(Cl)c(Cl)c1 (stereo in doubt)	–	–	–	–	4	–	–	–	–	–	–	1	–	21	4	7.8	10.7
CN(C)CCC/N=C1\CC2(CCCCC2)Cc2nc3ccc(Cl)cc3c(O)c21	–	–	–	–	–	–	–	–	0.6	0	–	1	0.4	–	–	–	–
CCN(CC)CCCC(C)/N=C1\CC(c2ccc(Cl)cc2Cl)Cc2nc3ccc(Cl)cc3c(O)c21 (configuration not stated)	5	3	5	4	5	5	10.2	–	13.7	–	–	–	–	–	–	–	–
CN(C)CCC/N=C1\CC(c2ccc(C(F)(F)F)cc2)Cc2nc3ccc(I)cc3c(O)c21 (configuration not stated)	2	–	–	–	1	–	–	–	3	7.3	–	1	14	–	–	–	–
O=C1CC(c2ccccc2)Cc2c1c(=O)c1cc(Cl)ccc1n2O (configuration not stated)	2	–	2	–	3	–	1.8	5.6	4	5.7	9.3	–	11.5	–	–	–	–
COCCC/N=C1\CC(c2cccc(C(F)(F)F)c2)Cc2c1c(=O)c1cc(Cl)ccc1n2O (configuration not stated)	1	–	3	–	5	1	–	–	–	5.1	13.8	–	–	–	–	–	–
CC(C)CN(CC/N=C1\CC(c2ccc(Cl)c(Cl)c2)Cc2c1c(=O)c1cc(Cl)ccc1n2O)CC(C)C (configuration not stated)	2	–	1	1	5	1	3.6	6.3	5.3	9.7	13	–	–	–	–	–	–
CC1C(=O)c2c(nc3ccc(Cl)cc3c2O)CC1c1ccc(Cl)c(C(F)(F)F)c1 (configuration not stated)	1	–	1	–	2	–	0.9	1.1	0.7	1.5	5	–	5.7	–	–	–	–
O=C1CC(c2ccc(C(F)(F)F)cc2)Cc2c1c(=O)c1cc(Cl)ccc1n2Cc1ccccc1 (configuration not stated)	–	–	–	–	–	–	–	–	0.2	0	–	1	0.3	–	–	–	–
COc1ccccc1C1CC(=O)c2c(n(O)c3ccc(Cl)cc3c2=O)C1 (configuration not stated)	–	–	–	–	–	–	0.8	1.8	2.2	–	2.2	3	–	–	–	–	–
CCN(CC)CC(C)(C)C/N=C1\CC(c2ccc(Cl)c(Cl)c2)Cc2c1c(=O)c1cc(Cl)ccc1n2O (configuration not stated)	4	–	4	1	5	2	4	10.3	9.6	14.6	13.6	–	–	–	–	–	–
CCN(CC)CC(C)(C)C/N=C1\CC(c2ccc(Cl)cc2Cl)Cc2nc3ccc(Cl)cc3c(O)c21 (configuration not stated)	5	3	5	4	5	5	12.7	–	13.7	–	–	–	–	–	–	–	–
